Assay outcomes: PubChem BioAssay, Sanford-Burnham Center for Chemical Genomics
An excerpt weighted towards active compounds, which were near 3.1% of everything screened.
Apaf-1 inh = blocks human Apaf-1 apoptosome activity; 0.71% of 330,000 active; reconstituted apoptosome caspase-3 activity, DEVD-Rh110 fluorescence; inhibition, % at 20 µM; AID 489030; active = inhibition of at least 40% at 20 µM
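detection = Rh110 fluorescence intensity | test system = biochemical Apaf-1 apoptosome reconstitution | also added = cytochrome c and DEVD-Rh110 substrate | schedule = 30 min plus 50 min, RT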
SENP7 inh = inhibitors of human SENP7 protease. Q9BQF6. recombinant SENP7, Z-RLRGG-aminoluciferin luminescence, 40 min. inhibition, % at 5 µM. 1.5% of 330,000 active;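 active = inhibition above about 50% at the single test dose, limit read from the data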
SENP8 block-1 = blocks human SENP8 cleavage of Nedd8 substrate; 0.64% of 360,000 active; Q96LD8; AID 602440; recombinant SENP8, Nedd8 substrate fluorescence; inhibition, % at 20 µM; in the data active = inhibition mostly above about 40%, no sharp cut-off; inactive = mostly below about 27%
SENP6 block = inhibitors of human SENP6 protease; 1.8% of 330,000 active; AID 2599; inhibition, % at 10 µM; Recombinant SENP6 catalytic domain, aminoluciferin luminescence; Q9GZR1;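 active = inhibition above about 50% at the single tested dose, limit read from the data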
Target sequence (Q9GZR1 628-1112 limits assumed): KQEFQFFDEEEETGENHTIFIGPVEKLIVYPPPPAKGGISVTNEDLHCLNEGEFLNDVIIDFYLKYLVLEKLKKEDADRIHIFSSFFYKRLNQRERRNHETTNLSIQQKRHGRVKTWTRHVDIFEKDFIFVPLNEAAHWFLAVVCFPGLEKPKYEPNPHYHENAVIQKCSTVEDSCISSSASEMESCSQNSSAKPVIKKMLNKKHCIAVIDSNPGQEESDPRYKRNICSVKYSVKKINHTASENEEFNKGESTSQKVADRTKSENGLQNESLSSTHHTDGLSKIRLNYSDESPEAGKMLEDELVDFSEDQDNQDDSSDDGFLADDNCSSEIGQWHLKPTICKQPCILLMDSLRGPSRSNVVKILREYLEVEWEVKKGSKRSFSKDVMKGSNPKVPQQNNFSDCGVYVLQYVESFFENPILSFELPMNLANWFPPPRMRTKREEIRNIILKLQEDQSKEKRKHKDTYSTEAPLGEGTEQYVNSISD
SENP8 block-2 = inhibitors of human SENP8 protease. purified SENP8, Z-RLRGG-aminoluciferin cleavage, luminescence. inhibition, % at 10 µM. 1.2% of 330,000 active. AID 2540; in the data active = inhibition above about 50%
UBC13 inh = blocks human UBC13 polyubiquitin chain formation. TR-FRET. inhibition, % at 20 µM. 0.47% of 330,000 active. AID 485273; in the data active = inhibition above about 45%, passing the limit was not always enough
Target sequence (P61088 whole entry, looked up): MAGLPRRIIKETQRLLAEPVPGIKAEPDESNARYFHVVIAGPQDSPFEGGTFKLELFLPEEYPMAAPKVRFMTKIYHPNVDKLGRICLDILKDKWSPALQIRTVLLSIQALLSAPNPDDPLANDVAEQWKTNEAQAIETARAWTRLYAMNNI
Apaf-1 inh conf = Apaf-1 inhibition, single-dose confirmed; 25% of 1,800 active; inhibition, % at 20 µM; shares compounds with Apaf-1 inh; reconstituted apoptosome, caspase-3 DEVD-Rh110 fluorescence; AID 504614;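 active = mean inhibition of at least 40% at 20 µM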
Rh110 quench = counter-screen for Apaf-1 inhibitors: fluorescence interference; shares compounds with Apaf-1 inh; activation (fluorescence interference), % at 20 µM; AID 504615; 1,800 tested, under 10 active; Rh110 fluorescence interference, quenched caspase reaction;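 active = signal rise of 40% or more at 20 µM, treated as a fluorescence artifact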
Apaf1 inh interf = Apaf-1 inhibitor counter-screen fluorescence artifact. IC50, µM. 460 tested, under 10 active. fluorescence interference counterscreen, Apaf-1 assay format. shares compounds with Apaf-1 inh. AID 588538; call rule not given here
Hits are given with their value; i = inactive; nt = no result given.

SMILES | Apaf-1 inh | SENP7 inh | SENP8 block-1 | SENP6 block | SENP8 block-2 | UBC13 inh | Apaf-1 inh conf | Rh110 quench | others
CC(Oc1cccc(Cl)c1)C(=O)Nc1cc(S(=O)(=O)N2CCOCC2)ccc1N1CCCCC1 (stereo not drawn) | 48 | i | i | i | i | i | 43 | i | Apaf1 inh interf=i
COc1cc(C(=O)N2CCN(c3cccc(C)c3C)CC2)ccc1OCC(=O)N1CCOCC1 | 50.8 | i | i | i | i | i | i | i
CCN(CC(=O)Nc1ccc2c(c1)OCCO2)C(=O)/C=C/c1ccc(OC)cc1OC | 64 | i | i | i | i | i | i | i
O=C(N/N=C/c1ccc(-c2ccccc2[N+](=O)[O-])o1)c1cccnc1 | 78.8 | i | i | i | i | i | 42.8 | i | Apaf1 inh interf=i
Cc1cc(F)ccc1-c1cc(C(=O)NCc2cccs2)[nH]n1 | nt | nt | i | nt | nt | nt | nt | nt
CC(C)N(C(=O)[C@H]1C[C@H](CC(=O)NCCC2=CCCCC2)C(=O)N2CCc3c([nH]c4ccc(Cl)cc34)[C@]12C)C(C)C | 44 | i | i | nt | nt | nt | i | i
CCCC1=Nc2cc(C(=O)NCCCOCC)ccc2Sc2ccccc21 | 45.4 | i | i | i | i | i | i | i
COc1ccc(CCNC(=O)c2cc3cc(Cl)ccc3nc2N)cc1OC | nt | nt | i | nt | nt | nt | nt | nt
O=C(O)c1ccc(N2C(=O)/C(=C/c3ccc(-c4ccc([N+](=O)[O-])cc4)o3)C=C2c2ccccc2)cc1 | 52 | i | i | i | i | i | i | i
c1ccc(N2CCN(c3nc4cc5c(cc4s3)OCO5)CC2)cc1 | i | i | i | i | i | i | nt | nt
CCCn1nc(C(=O)Nc2ccc(-n3cnnn3)cc2)c2ccccc2c1=O | 70.6 | i | i | i | i | i | i | i
O=C(c1ccccc1)c1ccc2ccccc2c1 | nt | nt | i | nt | nt | nt | nt | nt
O=C1Cc2cc([N+](=O)[O-])ccc2N1c1c(Cl)cccc1Cl | 43 | i | i | i | i | i | i | i
O=C(/C=C/c1ccc(-c2ccccc2[N+](=O)[O-])o1)c1ccc(F)cc1 | i | i | i | i | i | i | nt | nt
O=C1CC(=Nc2ccccc2)NN1c1ccccc1 | 66 | i | i | i | i | i | i | i
CCCCN1C(=O)C(CC(=O)NC2CCCCC2)CC(C(=O)N(C)C)=C1C (stereo not drawn) | nt | nt | i | nt | nt | nt | nt | nt
Cc1ccc(-c2nn3c(C)nnc3c3ccccc23)cc1S(=O)(=O)NCc1ccco1 | 44 | i | i | i | i | i | 61 | i | Apaf1 inh interf=i
O=C(C[C@H]1C[C@H](C(=O)N2CCOCC2)[C@@]2(CCC3CCCC3)c3[nH]c4ccc(Cl)cc4c3CCN2C1=O)NCCCn1ccnc1 | 58 | i | i | nt | nt | nt | i | i
CCCCN(C=O)c1c(CC)nc2c(OCc3ccc(Cl)cc3)cccn12 | nt | nt | i | nt | nt | nt | nt | nt
COc1ccccc1C(=O)NC(CCSC)C(=O)N1CCC(Cc2ccccc2)CC1 (stereo not drawn) | 44 | i | i | i | i | i | i | i
CC(=O)Nc1cc2c(cc1[N+](=O)[O-])-c1ccccc1C2=NO | nt | nt | i | nt | nt | nt | nt | nt
CCOc1ccccc1NC(=O)c1cc(-c2ccccn2)nc2ccccc12 | 53 | i | i | i | i | i | i | i
CCC(CO)Oc1cc(NCc2cccnc2)c2ncn(C(C)C)c2c1 (stereo not drawn) | 63 | i | i | i | i | i | i | i
CCOC(=O)N1CCN(C2=C(NS(=O)(=O)c3ccc(NC(C)=O)cc3)C(=O)c3ccccc3C2=O)CC1 | 83.3 | i | 73.2 | i | i | i | i | i
CC(=O)c1ccc(NS(=O)(=O)c2ccc(N)cc2)cc1 | i | i | i | i | i | i | nt | nt
SMILES | Apaf-1 inh | SENP7 inh | SENP8 block-1 | SENP6 block | SENP8 block-2 | UBC13 inh | Apaf-1 inh conf | Rh110 quench | others
N#CCCn1[nH]c(-c2ccccc2)cc1=O | 72 | i | i | i | i | i | i | i
COC1=CC(=O)OC(c2ccc(C(F)(F)F)cc2)C1 (stereo not drawn) | nt | nt | i | nt | nt | nt | nt | nt
COc1ccc(C(=O)N2CCC2(C)C(=O)NC(C)C)c(OC)c1 (stereo not drawn) | nt | nt | i | nt | nt | nt | nt | nt
CC(=O)c1ccc(NC(=O)c2ccc(NC(=O)c3ccco3)cc2)cc1 | i | i | i | i | i | i | nt | nt
COc1ccc(C2CC(=O)N3CN(Cc4ccco4)CSC3=C2C#N)cc1 (stereo not drawn) | i | i | i | i | i | i | nt | nt
O=C(N/N=C/c1ccc(OCc2ccccc2)cc1)c1ccncc1 | i | i | i | i | i | i | nt | nt
CC(=O)c1cccc(NC(=O)c2ccoc2C)c1 | i | i | i | i | i | i | nt | nt
CCN(CC)S(=O)(=O)c1ccc(N/N=C(\C)c2ccc3c(c2)OCO3)c([N+](=O)[O-])c1 | i | i | i | i | i | i | nt | nt
O=C1c2ccccc2OC2(C=Cc3ccccc3O2)N1Cc1ccccc1 (stereo not drawn) | i | i | i | i | i | i | nt | nt
Oc1ccccc1/C=N/Nc1cc(N2CCCC2)nc(N2CCCC2)n1 | 97.7 | i | 58.4 | i | i | i | 99.8 | i | Apaf1 inh interf=i
COC(=O)c1ccc(-c2ccc(C(c3c(C)[nH][nH]c3=O)c3c(C)[nH][nH]c3=O)o2)cc1 | 44 | i | i | i | i | i | 42 | i | Apaf1 inh interf=i
O=c1[nH]c(=O)n(C2CCCCCC2)c(O)c1C=NCc1ccc(F)cc1 | 40 | i | i | i | i | i | i | i
CC(=O)Nc1cc(-c2ccccc2)cn2c(-c3ccc(F)cc3)cnc12 | nt | nt | i | nt | nt | nt | nt | nt
CCc1c(C)[nH]n(-c2nc(-c3ccccc3)cs2)c1=O | i | i | i | i | i | i | nt | nt
CCOC(=O)c1ccc(NC2=CC(=O)C(=O)c3ccccc32)cc1 | 72.3 | i | 82.2 | i | i | i | 87.6 | i | Apaf1 inh interf=i
COc1cc(OC)c2ccc(=O)oc2c1C(CCN1CCCC(C)C1)c1ccc2c(c1)OCO2 (stereo not drawn) | i | i | i | i | i | i | nt | nt
COc1ccc(S(=O)(=O)N2CCN(c3ccccc3OC)CC2)cc1 | i | i | i | i | i | i | nt | nt
FC(F)Oc1ccc(NC(=S)NCc2ccccc2)cc1 | i | i | i | i | i | i | nt | nt
COCCNC(=O)c1c(N)n(CCC2=CCCCC2)c2nc3ccccc3nc12 | 63 | i | i | i | i | i | i | i
Cc1ccc(C(=O)NC(=S)Nc2cccc3nsnc23)cc1 | 59 | i | i | i | i | i | i | i
Cc1cccc(C)c1N/C=C/c1onc(C)c1[N+](=O)[O-] | i | i | i | i | i | i | nt | nt
CCOc1ccc(OCCSc2nnnn2C2CCCCC2)cc1 | i | i | i | i | i | i | nt | nt
COc1ccc(C(=O)COC(=O)CCN=C2NS(=O)(=O)c3ccccc32)c(OC)c1 | i | i | i | i | i | i | nt | nt
COc1cc(C2C(C#N)=C(C)NC3=C2C(=O)c2ccccc23)cc(OC)c1OC (stereo not drawn) | 54.3 | i | i | i | i | i | i | i
